Assay outcomes (PubChem BioAssay)
Rows were chosen to be rich in hits. Some 2.9% of all compounds tested hit in one or more screens of this group.
ADAM17 inh: ADAM17 inhibitors, primary screen, biochemical, QFRET; Disintegrin and metalloproteinase domain-containing protein 17 (Homo sapiens), P78536; recombinant ADAM17, EDANS/DABCYL FRET peptide cleavage; inhibition, % at 6.95 µM; hit rate 0.83% among 370,000; AID 720648, 2013;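 active means inhibition above the mean of compounds lying between control limits plus 3 SD, set per campaign, cut at about 8.5% in these data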;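 further: 0% = DMSO-only wells as the low control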
Target sequence (P78536 215-824 limits assumed): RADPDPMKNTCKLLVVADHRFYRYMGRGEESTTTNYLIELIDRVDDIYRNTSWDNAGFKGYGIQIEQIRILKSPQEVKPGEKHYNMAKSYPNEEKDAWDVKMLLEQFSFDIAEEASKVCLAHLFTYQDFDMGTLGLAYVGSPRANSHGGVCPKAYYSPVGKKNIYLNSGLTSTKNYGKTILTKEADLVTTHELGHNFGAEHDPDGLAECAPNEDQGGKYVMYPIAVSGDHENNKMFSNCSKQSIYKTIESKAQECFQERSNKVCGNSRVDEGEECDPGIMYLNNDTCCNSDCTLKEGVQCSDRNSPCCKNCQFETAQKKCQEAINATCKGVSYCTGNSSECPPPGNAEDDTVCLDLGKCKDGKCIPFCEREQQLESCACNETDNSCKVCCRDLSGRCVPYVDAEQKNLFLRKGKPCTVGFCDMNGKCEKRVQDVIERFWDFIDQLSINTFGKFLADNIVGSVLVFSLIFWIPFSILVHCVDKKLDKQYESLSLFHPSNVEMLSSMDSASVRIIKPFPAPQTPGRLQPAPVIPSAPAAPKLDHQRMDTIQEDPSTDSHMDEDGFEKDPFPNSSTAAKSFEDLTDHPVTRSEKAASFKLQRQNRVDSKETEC
Arrestin-AP2 inh: inhibitors of beta-arrestin/AP2 binding, primary screen, biochemical, GPCR trafficking, flow cytometry; inhibition, % at 10 µM; FITC-arrestin peptide / GST-AP2 beads; AP2 beta2 appendage carries R879A mutation; hit rate 0.31% among 340,000; AID 504490, 2011; beta-arrestin 1 C-terminal peptide binding to AP2 beta2-adaptin appendage (human);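 active means inhibition above a set limit, near 3 SD of compounds lacking own fluorescence, cut at about 54% in these data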;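 further: plate controls were DMSO wells for no effect and 5 µM unlabelled arrestin peptide for full effect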
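System: GST-AP2 R879A bound to glutathione beads, E. coli-expressed. Also added: 50 nM FITC-arrestin peptide. Schedule: compound with beads 12 min RT, then probe 1 h RT. Signal: bead flow cytometry, FITC channel. Read-out basis: percent response.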
CaV13 ICDI inh: Disruptors of the CACNA1D IQ motif to Ca2+-dependent inactivation inhibitor domain association, primary screening, Förster resonance energy transfer in intact living …. inhibition, % at 12.3 µM. HEK cells, CFP/YFP FRET ICDI-IQ, plate reader, 10 min; percent FRET-ratio fall versus neutral wells. hit rate 0.098% among 340,000. AID 743397;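 active means mean replicate inhibition of at least 30% and at least 1% of replicates passing that level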;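 further: 0% = median of the neutral control wells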
ADAM10 inh: human ADAM10 inhibitors, primary screen, biochemical, QFRET, HTS | Disintegrin and metalloproteinase domain-containing protein 10 (Homo sapiens), O14672 | recombinant ADAM10, EDANS/DABCYL FRET peptide cleavage, 3 h | inhibition, % at 7 µM | hit rate 0.62% among 370,000;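 active means inhibition above a per-campaign cutoff equal to the mean of compounds falling between control-based bounds plus 3 SD, cut at about 20% in these data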;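 further: 0% = DMSO wells while the 100% control is not disclosed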
CendR NRP1 mod: modulators of CendR peptide binding to NRP-1, primary screen, biochemical, fluorescence polarization, uHTS | AID 602438, 2012 | hit rate 0.85% among 360,000 | Neuropilin-1 (Homo sapiens), O14786 | inhibition, % at 25 µM | FAM-RPARPAR peptide binding to NRP-1;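 active means inhibition or corrected inhibition above about 18%, plus a signal ratio from 0.5 to 1.5, limit read from the data, passing the limit was not always enough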
FAS-TE inh: FAS thioesterase domain inhibitors, primary screen, biochemical, fluorescence intensity, uHTS. Fatty acid synthase (Homo sapiens), P49327. recombinant FAS-TE, OMFH fluorogenic substrate, fluorescence endpoint. inhibition, % at 15 µM. hit rate 0.67% among 360,000;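 active means compounds whose normalised, plate-corrected inhibition of enzyme fluorescence in the single-dose primary screen is 50% or more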;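 further: 0% = DMSO with enzyme and 100% = substrate without enzyme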
ADAM10 confirm: human ADAM10 inhibitors, confirmation, biochemical, QFRET, triplicate | shares compounds with ADAM10 inh | ADAM10 QFRET peptide cleavage, EDANS fluorescence | inhibition, % at 6.95 µM | hit rate 1% among 2,100;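 active means inhibition above about 20% chosen separately for each screening run, limit read from the data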;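 further: 0% = DMSO wells and 100% = marimastat wells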
ADAM17 ctr: ADAM17 inhibitors, counter-screen for ADAM10 exosite inhibitor project, biochemical, QFRET, high throughput; shares compounds with ADAM10 inh; ADAM17 QFRET peptide cleavage, EDANS fluorescence; inhibition, % at 6.95 µM; hit rate 0.5% among 2,100;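 active means mean triplicate inhibition above the solvent-only control wells' mean plus 3 SD, cut at about 12% in these data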;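 further: 0% = DMSO wells and 100% = marimastat wells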
Starred values were filed as active, the others as inactive.

`CSc1nc2cc(Oc3cccc(Cl)c3Cl)c(Cl)cc2[nH]1` gave ADAM17 inh 7, Arrestin-AP2 inh 2, CaV13 ICDI inh -6, ADAM10 inh 20*, CendR NRP1 mod -1, FAS-TE inh 16, ADAM10 confirm 8 and ADAM17 ctr 2.
For CN(C)C1(CNC(=O)c2cccc(S(=O)(=O)NCc3ccccc3)c2)CCCCC1 the results were ADAM17 inh -5, Arrestin-AP2 inh 5, CaV13 ICDI inh -6, ADAM10 inh -5, CendR NRP1 mod -20 and FAS-TE inh -7.
Screening Cc1cccc(-c2noc(Cc3ccc(Cl)cc3)n2)c1 returned ADAM17 inh 2, Arrestin-AP2 inh 5, CaV13 ICDI inh -1, ADAM10 inh 20*, CendR NRP1 mod -5, FAS-TE inh 23, ADAM10 confirm 4 and ADAM17 ctr 1.
For O=C(NNC(=O)c1cc(-c2cccc(Br)c2)nc2ccccc12)c1csc(N2CCOCC2)n1 the results were ADAM17 inh 7, Arrestin-AP2 inh -2, CaV13 ICDI inh -8, ADAM10 inh 22*, CendR NRP1 mod -6, FAS-TE inh 18, ADAM10 confirm 9 and ADAM17 ctr 3.
Screening CCN1C[C@@H]2[C@@H]3C(=O)N(Cc4ccccc4)C(=O)[C@@H]3[C@](C)(C1=O)N2C(=O)c1ccc(Cl)cc1 returned ADAM17 inh -2, Arrestin-AP2 inh 3, CaV13 ICDI inh -10, ADAM10 inh -4, CendR NRP1 mod 5 and FAS-TE inh -8.
For CCOC(=O)CNC(=O)/C=C/c1ccc2c(c1)OCO2 the results were ADAM17 inh -52, Arrestin-AP2 inh 5, CaV13 ICDI inh 2, ADAM10 inh -152, CendR NRP1 mod 10 and FAS-TE inh -2.
Screening Cc1ccc(/C=C2/Sc3ccccc3N(CC(=O)NCC3CCCO3)C2=O)cc1 (centres undefined) returned Arrestin-AP2 inh -9, CendR NRP1 mod 11 and FAS-TE inh 3.
COc1ccc(CN(C2CCCCC2C)S(=O)(=O)c2ccc(S(=O)(=O)N(C)C)cc2)cc1OC (centres undefined) was read as ADAM17 inh 5, Arrestin-AP2 inh 8, CaV13 ICDI inh -3, ADAM10 inh 22*, CendR NRP1 mod 7, FAS-TE inh 32, ADAM10 confirm 8 and ADAM17 ctr 2.
Screening O=C(NCc1ccccc1)C1(C(=O)C2CC2)CC(c2ccccn2)=NO1 (centres undefined) returned ADAM17 inh 2 and ADAM10 inh -3.
`CN(Cc1cn(Cc2ccccc2)nn1)S(=O)(=O)c1ccccc1Br` gave ADAM17 inh -4 and ADAM10 inh -1.
`C=CCc1cccc(CNc2nc3ccccc3n2CC)c1O` gave ADAM17 inh 5, Arrestin-AP2 inh -2, CaV13 ICDI inh -4, ADAM10 inh 20*, CendR NRP1 mod 6, FAS-TE inh 16, ADAM10 confirm 3 and ADAM17 ctr 1.
Screening C[C@H](c1ccccc1)N1C[C@@H](COCc2ccccc2)Oc2cc(N3CCC[C@H]3CO)ccc2S1(=O)=O returned ADAM17 inh 2, CaV13 ICDI inh -9, ADAM10 inh -11, CendR NRP1 mod 6 and FAS-TE inh 13.
Screening Oc1ccccc1-c1cc(-c2ccc(F)cc2)n[nH]1 returned ADAM17 inh 0, Arrestin-AP2 inh 1, CaV13 ICDI inh -5, ADAM10 inh 3, CendR NRP1 mod -15 and FAS-TE inh 7.
For CCOC(=O)c1c(C)[nH]c(C)c1C(=O)CSc1nc2ccccc2c(=O)n1-c1ccccc1C the results were ADAM17 inh 5, Arrestin-AP2 inh 6, CaV13 ICDI inh -3, ADAM10 inh 14, CendR NRP1 mod -1 and FAS-TE inh 34.
For S=c1[nH]nc(COc2ccccc2)n1/N=C/C(Cl)=C/c1ccccc1 the results were ADAM17 inh 5, Arrestin-AP2 inh 0, CaV13 ICDI inh -5, ADAM10 inh 20*, CendR NRP1 mod 12, FAS-TE inh 14, ADAM10 confirm 3 and ADAM17 ctr 1.
For CCOC(=O)C1(C)CCCN(C(=O)c2c(-c3ccccc3)noc2C)C1 (centres undefined) the results were ADAM17 inh 2, CaV13 ICDI inh -7, ADAM10 inh -6, CendR NRP1 mod -7 and FAS-TE inh -7.
`CCOc1ccc(Cl)cc1-c1cc(C(=O)Nc2cc(OC)c(OC)c(OC)c2)[nH]n1` gave ADAM17 inh 7, CaV13 ICDI inh -11, ADAM10 inh 20*, CendR NRP1 mod -12, FAS-TE inh 17, ADAM10 confirm 7 and ADAM17 ctr 1.
For N#Cc1c(NC(=O)CCN2C(=O)c3ccccc3C2=O)oc(-c2ccccc2)c1-c1ccccc1 the results were ADAM17 inh -7, Arrestin-AP2 inh 19, CaV13 ICDI inh -5, ADAM10 inh -6, CendR NRP1 mod 23 and FAS-TE inh 0.
`CC(NC(=O)c1cccs1)C(S)c1ccccc1` (centres undefined) gave ADAM17 inh 15*, Arrestin-AP2 inh 2, CaV13 ICDI inh -1, ADAM10 inh 34*, CendR NRP1 mod -8, FAS-TE inh -7, ADAM10 confirm 7 and ADAM17 ctr 2.
CCC[C@H]1[C@@H](NC(=O)c2cccnc2)CC[C@@]23CCCN2C(=O)CCC[C@@H]13 was read as ADAM17 inh -6 and ADAM10 inh -7.
For COc1ccc(Cc2c(-c3ccc(F)cc3)nc3c(C)cc(Br)cn23)c(C)c1 the results were ADAM17 inh -2, CaV13 ICDI inh -4, ADAM10 inh -7, CendR NRP1 mod -38 and FAS-TE inh 11.
